Results on 14 molecules are retold here after article PMC10194142 (Virus Research, 2023).

Data set [1] concerns the target T1, ZIKV NS2B-NS3 protease (Zika virus, UniProt Q32ZE1).
T1 sequence (Q32ZE1 with tags, fused parts or gaps DEL1468-1489/Y1490G/V1491G/Y1492G/V1493G/K1494S/T1495G/K1497G/R1498G): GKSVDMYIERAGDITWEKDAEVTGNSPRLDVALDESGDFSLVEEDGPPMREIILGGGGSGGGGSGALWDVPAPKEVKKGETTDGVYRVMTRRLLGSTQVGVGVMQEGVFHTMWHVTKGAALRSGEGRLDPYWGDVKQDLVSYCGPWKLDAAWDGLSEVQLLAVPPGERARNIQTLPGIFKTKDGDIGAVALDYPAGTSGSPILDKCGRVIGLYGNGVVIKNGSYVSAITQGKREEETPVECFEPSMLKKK
As to the kind of experiment: ZIKV NS2B-NS3 enzyme-based fluorescence peptide cleavage assay. Format: biochemical. Conditions: for protease activity inhibition efficacy in screening: inhibitor concentration of 50 μM, 5 μM protease, 10 μM substrate. A digest of the protocol:
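His-tagged NS2B-NS3 protease was expressed in E. coli BL21(DE3) and purified by metal-affinity chromatography. Test compound at 6.25–100 μM was incubated with 5 μM protease in cleavage buffer for 30 min at 37 °C, then with 10 μM Boc-KKR-AMC for 1 h. AMC fluorescence was read at ex 355 / em 455 nm. Activity is expressed as % of the protease-alone control.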

Data set [2] can be described thus: Cell viability by ATPlite. Format: cell-based. Conditions: human, Huh-7 cells. For orientation: Cellular ATP, detected with luciferase, serves as a proxy for viable cell number.
In another data set the test system is ZIKV (MR-766). As to the kind of experiment: ZIKV RNA replication in infected Huh-7 cells by RT-qPCR. Format: cell-based, Zika virus. Conditions: for Selectivity index (SI = CC50/EC50): Huh-7 cells; for EC50: Zika virus, Huh-7, 72 h; for inhibition of ZIKV replication (ZIKV RNA level): 0.2, 0.69, 2, 6 μM for 72 h, Huh-7, MOI 0.1. For orientation: In qPCR the cycle at which signal appears reflects the starting amount.

Data set [3] deals with T1, ZIKV NS2B-NS3 protease. As to the kind of experiment: Kinetic analysis of inhibition mechanism. The class given is biochemical. The conditions noted are these: for inhibition mechanism: 75 μM compound, 5 μM protease, Boc-KKR-AMC 0 to 20 μM; for Kcat / Vmax value: protease with 75 μM compound; for Kcat: untreated protease 0.0142; for Vmax value: untreated protease 0.071. A digest of the protocol: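 Purified His-tagged NS2B-NS3 protease was expressed in E. coli BL21(DE3). 5 μM protease was preincubated with 75 μM test compound in cleavage buffer for 30 min at 37 °C. Boc-KKR-AMC at 0–20 μM was then added for 1 h at 37 °C. Released AMC was read at ex 355 / em 455 nm against an AMC standard curve. Mechanism was assigned from Lineweaver-Burk plots.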

In data set [4] the test system is ZIKV. The conditions noted are these: plaque reduction assay; ref Chan et al., 2017; cited from earlier work. (In a plaque reduction assay, fewer plaques than in the control indicate reduced infectivity or spread.)
In data set [5] the test system is ZIKV. The conditions noted are these: primary placental cells, dose range of 0.2 to 1 μM; ref Tabata et al., 2016; cited from earlier work.
For data set [6], the system named is ZIKV. The data set is described as follows: ZIKV-infected ICR suckling mouse model. The class given is in vivo. The procedure, abridged: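 Six-day-old ICR suckling mice (n = 6 per group) were injected intracerebrally with 10^4 pfu ZIKV. Mock mice received 60 °C heat-inactivated virus. Saline or test compound (1 or 10 mg/kg, i.c.) was given at days 1, 3 and 5 post-infection. At day 6, 0.1 g brain was lysed in RIPA for NS2B western blot. The remaining brain had H&E and IHC (NS1, Ly6C), with infiltration quantified. Data are mean ± SD.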

Usually IC50 stands for the concentration that inhibits the measured activity by half. Molecule `Cc1ccc(S(=O)(=O)/N=C2\C=C(NS(=O)(=O)c3ccccc3)C(=O)c3ccccc32)c(C)c1` [Compound 11, (E)−2,4-dimethyl-N-(4-oxo-3-(phenylsulfonamido)naphthalen-1(4H)-ylidene)benzenesulfonamide] showed an IC50 against ZIKV NS2B-NS3 protease [1] above 100 µM.
`CC(=O)Oc1ccc(C=C2C(=O)N(c3ccccc3)C(=S)N(c3ccccc3)C2=O)cc1` [Compound 1, 4-((4,6-dioxo-1,3-diphenyl-2-thioxotetrahydropyrimidin-5(2H)-ylidene)methyl)phenyl acetate] displayed an IC50 at ZIKV NS2B-NS3 protease [1] of 63.4 µM.
On the same count and under the same terms, for `CCc1ccc(S(=O)(=O)/N=C2\C=C(NS(=O)(=O)c3ccccc3)C(=O)c3ccccc32)cc1` [Compound 5, (E)−4-ethyl-N-(4-oxo-3-(phenylsulfonamido)naphthalen-1(4H)-ylidene)benzene sulfonamide] the value was above 100 µM.
Broadly, the CC50 is the concentration at which the toxic effect on the cells reaches its halfway point. Broadly, the EC50 is the concentration needed to bring the measured effect to its halfway point. At ZIKV NS2B-NS3 protease [1], `Oc1cccc(-c2c3nc(c(-c4cccc(O)c4)c4ccc([nH]4)c(-c4cccc(O)c4)c4nc(c(-c5cccc(O)c5)c5ccc2[nH]5)CC4)C=C3)c1` [Temoporfin, reference compound] showed a concentration for half-maximal inhibition (IC50) of 18.8 µM. For the same molecule, in data set [2], the CC50 at 48 h was 61.1 µM. In the data set with ZIKV (MR-766), the “Selectivity index (SI = CC50/EC50)” value is reported as 30.53 and the EC50 was found to be 2 µM.
With `Cc1ccc(NC(=O)COc2ccc(C=C3C(=O)N(c4ccccc4)C(=S)N(c4ccccc4)C3=O)cc2)cc1C` [Compound 9, N-(3,4-dimethylphenyl)−2-(4-((4,6-dioxo-1,3-diphenyl-2-thioxotetrahydropyrimidin-5(2H)-ylidene)methyl)phenoxy)acetamide], at ZIKV NS2B-NS3 protease [1], the IC50 is 14.2 µM and the “protease activity inhibition efficacy in screening” value was “better protease activity inhibition efficacy than others”. In addition, on ZIKV NS2B-NS3 protease [3], the inhibition mechanism entry is “non-competitive”, the Kcat worked out at 0.000143 s⁻¹ and the Vmax value came to 0.043 µmol/min. The molecule also registered a CC50 at 48 h in data set [2] of 61.5 µM. For the same molecule, in the data set with ZIKV (MR-766), the “inhibition of ZIKV replication (ZIKV RNA level)” value (from here on “inhibition of ZIKV replication”) is on record as “could significantly inhibit ZIKV replication”, the “Selectivity index (SI = CC50/EC50)” value is 17.46 and the EC50 was 3.52 µM.
In the case of `Cc1cc(C)c(S(=O)(=O)/N=C2\C=C(NS(=O)(=O)c3ccccc3)C(=O)c3ccccc32)cc1C` [Compound 6, (E)−2,4,5-trimethyl-N-(4-oxo-3-(phenylsulfonamido)naphthalen-1(4H)-ylidene)benzenesulfonamide], the concentration for half-maximal inhibition (IC50) against ZIKV NS2B-NS3 protease [1] is above 100 µM.
As to `CC(C)C[C@H]1C(=O)N2CCC[C@H]2[C@]2(O)O[C@](NC(=O)[C@@H]3C=C4c5cccc6[nH]c(Br)c(c56)C[C@H]4N(C)C3)(C(C)C)C(=O)N12` [bromocriptine], the ZIKV-mediated plaque reduction in the data set with ZIKV [4] was around 100%.
In the case of duramycin, the “block of ZIKV infection” value in the data set with ZIKV [5] is above 80%.
On to `COc1cc(C=C2C(=O)N(c3ccccc3)C(=S)N(c3ccccc3)C2=O)cc(Br)c1OCc1cccc2ccccc12` [Compound 2, 5-(3‑bromo-5‑methoxy-4-(naphthalen-1-ylmethoxy)benzylidene)−1,3-diphenyl-2-thioxodihydropyrimidine-4,6(1H,5H)-dione], for which 72.5 µM corresponded to half-maximal inhibition at ZIKV NS2B-NS3 protease [1] (IC50).
As to `COc1cc(C=C2C(=O)N(c3ccccc3)C(=S)N(c3ccccc3)C2=O)cc(I)c1OCc1ccccc1Cl` [Compound 3, 5-(4-((2-chlorobenzyl)oxy)−3-iodo-5-methoxybenzylidene)−1,3-diphenyl-2-thioxodihydropyrimidine-4,6(1H,5H)-dione], at ZIKV NS2B-NS3 protease [1], 14 µM corresponded to half-maximal inhibition (IC50) and the “protease activity inhibition efficacy in screening” value was “better protease activity inhibition efficacy than others”. Also, at ZIKV NS2B-NS3 protease [3], the inhibition mechanism result is “non-competitive”, the Kcat was found to be 0.00013 s⁻¹ and the Vmax value is 0.040 µmol/min. The molecule further had a CC50 at 48 h in data set [2] above 200 µM. For the same molecule, in the data set with ZIKV (MR-766), the “inhibition of ZIKV replication” value is recorded as “could significantly inhibit ZIKV replication” and a half-maximal effect (EC50) was put at 2.15 µM.
For the molecule `COc1cc(C=C2C(=O)N(c3ccc(C)cc3)C(=S)N(c3ccc(C)cc3)C2=O)cc(Br)c1O` [Compound 8, 5-(3‑bromo-4‑hydroxy-5-methoxybenzylidene)−2-thioxo-1,3-di-p-tolyldihydropyrimidine-4,6(1H,5H)-dione], at ZIKV NS2B-NS3 protease [1], half-maximal inhibition (IC50) required 6.85 µM and the “protease activity inhibition efficacy in screening” value is given as “better protease activity inhibition efficacy than others”. Besides, on ZIKV NS2B-NS3 protease [3], the inhibition mechanism result was “non-competitive”, the Kcat was 0.00015 s⁻¹ and the Vmax value stood at 0.045 µmol/min. The cytotoxic concentration (CC50) at 48 h in data set [2] was above 200 µM. For the same molecule, in the data set on ZIKV (MR-766), the “inhibition of ZIKV replication” value is reported as “could significantly inhibit ZIKV replication” and a half-maximal effect (EC50) was put at 0.52 µM. In the data set with ZIKV [6] (1 mg/kg or 10 mg/kg on days 1, 3, 5, observed 6 days, vs saline), the “survival (protection from lethal ZIKV infection)” value is recorded as “protected all ZIKV-infected suckling mice from lethal ZIKV infection”. Besides, the “clinical score (sickness)” value in the data set with ZIKV [6] (1 mg/kg or 10 mg/kg on days 1, 3, 5, vs saline) is given as “a delay in the sickness induced by ZIKV infection”. Further, in the data set on ZIKV [6] (6 dpi, vs saline-treated group), the “Ly6C+ monocyte infiltration in brain tissue” value is given as “significantly less accumulated”, the “ZIKV NS1 level in brain tissue (IHC)” value is “significantly decreased” and the “ZIKV NS2B protein level in brain tissue (western blot)” value is “significantly decreased”.
Consider `Cc1ccc(S(=O)(=O)/N=C2\C=C(NS(=O)(=O)c3ccccc3)C(=O)c3ccccc32)cc1` [Compound 7, (E)−4-methyl-N-(4-oxo-3-(phenylsulfonamido)naphthalen-1(4H)-ylidene)benzenesulfonamide], for which, on ZIKV NS2B-NS3 protease [1], the IC50 is above 100 µM.
Turning to `CC(C)c1ccc(S(=O)(=O)/N=C2/C=C(NS(=O)(=O)c3ccccc3)C(=O)c3ccccc32)cc1` [Compound 10, (Z)−4-isopropyl-N-(4-oxo-3-(phenylsulfonamido)naphthalen-1(4H)-ylidene)benzenesulfonamide], the concentration for half-maximal inhibition (IC50) against ZIKV NS2B-NS3 protease [1] is above 100 µM.
The molecule `O=C1C(=Cc2cc(I)c(O)c(I)c2)C(=O)N(c2ccccc2)C(=S)N1c1ccccc1` [Compound 4, 5-(4‑hydroxy-3,5-diiodobenzylidene)−1,3-diphenyl-2-thioxodihydropyrimidine-4,6(1H,5H)-dione] had an IC50 against ZIKV NS2B-NS3 protease [1] above 100 µM.
